Measurements from ChEMBL document CHEMBL4371030, “Synthesis and antitumor activity of biotinylated camptothecin derivatives as potent cytotoxic agents” (Bioorg Med Chem Lett, 2019).

Key:
Format in all cases: functional, cell-based
A549 = assay: Cytotoxicity against human A549 cells after 48 hrs by MTT assay; conditions: A549, 48 h
In short: (§1)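 MTT viability read-out on a human tumour panel: HL-60 leukaemia, SMMC-7721 hepatoma, A-549 lung, MCF-7 breast and SW480 colon carcinoma. Camptothecin and cisplatin were run alongside as positive controls. Potency is reported as the half-maximal inhibitory concentration (IC50) in μmol L-1.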

SW480 = assay: Cytotoxicity against human SW480 cells after 48 hrs by MTT assay; conditions: SW480, 48 h; in short: as §1
HL-60 = assay: Cytotoxicity against human HL60 cells after 48 hrs by MTT assay; conditions: HL-60, 48 h; in short: as §1
SMMC-7721 = assay: Cytotoxicity against human SMMC7721 cells after 48 hrs by MTT assay; conditions: SMMC-7721, 48 h; in short: as §1
MCF7 = assay: Cytotoxicity against human MCF7 cells after 48 hrs by MTT assay; conditions: MCF7, 48 h; in short: as §1

| Compound | IC50 (A549) | IC50 (SW480) | IC50 (HL-60) | IC50 (SMMC-7721) | IC50 (MCF7) |
| --- | --- | --- | --- | --- | --- |
| CC[C@@]1(OC(=O)CCCC[C@@H]2SC[C@@H]3NC(=O)N[C@@H]32)C(=O)OCc2c1cc1n(c2=O)Cc2cc3ccccc3nc2-1 | 3.47 µM | 12.5 µM | 2.3 µM | 7.69 µM | 18.2 µM |
| CCc1c2c(nc3ccc(OC(=O)CCCC[C@@H]4SC[C@@H]5NC(=O)N[C@@H]54)cc13)-c1cc3c(c(=O)n1C2)COC(=O)[C@]3(O)CC | 0.52 µM | 0.13 µM | 3.31 µM | 1.55 µM | 0.8 µM |
| CC[C@@]1(OC(=O)CCCCCNC(=O)CCCC[C@@H]2SC[C@@H]3NC(=O)N[C@@H]32)C(=O)OCc2c1cc1n(c2=O)Cc2cc3ccccc3nc2-1 | 19.9 µM | > 40 µM | 6.57 µM | 15.3 µM | 21.5 µM |
| CC[C@@]1(OCc2cn(CCOCCOCCOCCOCCOCCNC(=O)CCCC[C@@H]3SC[C@@H]4NC(=O)N[C@@H]43)nn2)C(=O)OCc2c1cc1n(c2=O)Cc2cc3ccccc3nc2-1 | > 40 µM | > 40 µM | > 40 µM | > 40 µM | > 40 µM |
| CCc1c2c(nc3ccc(OC(=O)CCCCCNC(=O)CCCC[C@@H]4SC[C@@H]5NC(=O)N[C@@H]54)cc13)-c1cc3c(c(=O)n1C2)COC(=O)[C@]3(O)CC | 0.23 µM | 1.48 µM | 0.76 µM | 1.14 µM | 0.4 µM |
| CC[C@@]1(O)C(=O)OCc2c1cc1n(c2=O)Cc2cc3cc(OC(=O)CCCCCNC(=O)CCCC[C@@H]4SC[C@@H]5NC(=O)N[C@@H]54)ccc3nc2-1 | 0.75 µM | 0.45 µM | 1.14 µM | 1.85 µM | 0.34 µM |
| CC[C@@]1(OCc2cn(CCOCCOCCNC(=O)CCCC[C@@H]3SC[C@@H]4NC(=O)N[C@@H]43)nn2)C(=O)OCc2c1cc1n(c2=O)Cc2cc3ccccc3nc2-1 | 3.63 µM | 6.05 µM | 0.72 µM | 4.77 µM | 3.47 µM |
| CC[C@@]1(O)C(=O)OCc2c1cc1n(c2=O)Cc2cc3cc(OC(=O)CCCC[C@@H]4SC[C@@H]5NC(=O)N[C@@H]54)ccc3nc2-1 | 1.23 µM | 0.55 µM | 3.19 µM | 3.32 µM | 2.3 µM |
| CCc1c2c(nc3ccccc13)-c1cc3c(c(=O)n1C2)COC(=O)[C@@]3(CC)OC(=O)CCCCCNC(=O)CCCC[C@@H]1SC[C@@H]2NC(=O)N[C@@H]21 | 3.08 µM | 16.2 µM | 0.84 µM | 12.2 µM | 1.94 µM |
| CC[C@@]1(O)C(=O)OCc2c1cc1n(c2=O)Cc2cc3ccccc3nc2-1 [CAMPTOTHECIN] |  | 0.29 µM | < 0.064 µM | 0.45 µM |  |
| CCc1c2c(nc3ccccc13)-c1cc3c(c(=O)n1C2)COC(=O)[C@@]3(CC)OCc1cn(CCOCCOCCOCCOCCOCCNC(=O)CCCC[C@@H]2SC[C@@H]3NC(=O)N[C@@H]32)nn1 | 5.18 µM | 0.57 µM | 4.77 µM | 4.1 µM | 9.21 µM |
| CCc1c2c(nc3ccccc13)-c1cc3c(c(=O)n1C2)COC(=O)[C@@]3(CC)OCc1cn(CCOCCOCCNC(=O)CCCC[C@@H]2SC[C@@H]3NC(=O)N[C@@H]32)nn1 | > 40 µM | > 40 µM | > 40 µM | > 40 µM | > 40 µM |
| CCc1c2c(nc3ccccc13)-c1cc3c(c(=O)n1C2)COC(=O)[C@@]3(CC)OC(=O)CCCC[C@@H]1SC[C@@H]2NC(=O)N[C@@H]21 | 1.14 µM | 8.73 µM | 1.81 µM | 3.28 µM | 4.26 µM |
